Source: PubChem BioAssay (NMMLSC)
Most compounds without a hit are left out; they make up all but 2.5% or so of the library.
ABCG2 block: ABCG2 efflux pump inhibitors, primary screen, multiplex with ABCB1, IgMXP3 cells, flow cytometry | Broad substrate specificity ATP-binding cassette transporter ABCG2 (Homo sapiens), Q9UNQ0 | JC-1 efflux | inhibition, % at 6.6 µM | 0.1% of 190,000 active | AID 1325, 2008;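 active means inhibition above 80%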;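 further: 0% = DMSO and 100% = nicardipine control wells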
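Read-out basis: Efflux inhibition in percent versus controls | Test system: ABCG2 IgMXP3 and barcoded ABCB1 CCRF-Adr cell mix | Quantity: 3 million cells/mL in well | Schedule: 10 min at 25 °C | Control set: Nicardipine as high control, DMSO as low control | Reagent: JC-1 as fluorescent efflux pump substrate | Signal: Flow cytometry of retained JC-1 fluorescence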
Efflux pump inh: inhibitors of Candida efflux pumps in yeast, primary screen, S. cerevisiae, Nile Red, multiplex; 0.44% of 330,000 active; inhibition, % at 10 µM; S. cerevisiae Candida pump triplex;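 active means plate passing quality check with inhibition over a set limit, or well fluorescence over plate mean plus 4 SD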;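 further: Nile Red retained in pooled yeast measured as flow cytometry median fluorescence; 0% = buffer negative control and 100% = Enniatin B positive control; higher means more Nile Red kept so more efflux inhibition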
MEKK2wt PB1 HTS: modulators of MEK5 binding to wildtype MEKK2, primary screen, biochemical, multiplex bead flow cytometry, Alexa488-MEK5; AID 1531, 2009; 1.1% of 290,000 active; binding response (% of control), % at 10 µM; Mitogen-activated protein kinase kinase kinase 2 (Homo sapiens), Q9Y2U5; Alexa488-MEK5 binding to MEKK2 WT; actives lie on both sides; in the data active means binding response below about 67% or above about 130%
MEKK2mut PB1 HTS: MEK5 binding signal on mutant MEKK2 PB1, primary screen, biochemical, multiplex bead flow cytometry, Alexa488-MEK5; Alexa488-MEK5 binding to MEKK2 mutant; percent response, % at 10 µM; 0.35% of 290,000 active; in the data active means percent response above about 24%, passing the limit was not always enough
ABCB1 block: ABCB1 efflux pump inhibitors, primary screen, cell-based, multiplex, flow cytometry, ABCG2 counter-screen; inhibition, % at 6.6 µM; 0.067% of 190,000 active; CCRF-Adr cells, JC-1 efflux; AID 1326, 2008; ATP-dependent translocase ABCB1 (Homo sapiens), P08183; in the data active means inhibition above about 40%;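 further: 0% = vehicle and 100% = reference inhibitor; higher value means more JC-1 retained so stronger ABCB1 efflux block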
MEKK3 PB1 HTS: modulators of MEKK3-MEK5 PB1 binding, primary screen, biochemical, wildtype MEKK3, multiplex bead flow cytometry, Alexa488-MEK5; bead-based flow cytometry, Alexa488-MEK5 binding to MEKK3; actives lie on both sides; 0 = blocked by unlabeled MEK5, 100 = vehicle; binding response (% of control), % at 10 µM; Mitogen-activated protein kinase kinase kinase 3 (Homo sapiens), Q99759; 1.4% of 290,000 active; AID 1529, 2009;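 active means binding response more than 3 SD above or below the average of its plate-row segment, actives on both sides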;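 further: Alexa488 bead fluorescence after subtracting the streptavidin-only scavenger bead signal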
MEKK2wt confirm: modulators of MEK5 binding to wildtype MEKK2, confirmation, biochemical, single concentration, multiplex bead flow cytometry; shares compounds with MEKK3 PB1 HTS; AID 1892, 2009; binding response (% of control), % at 10 µM; 2.4% of 5,900 active; Alexa488-MEK5 binding to MEKK2 WT; actives lie on both sides; in the data active means binding response below about 16% or above about 210%; inactive means in between
MEKK2mut-MEK5: mutant MEKK2 PB1-MEK5 binding signal retest – biochemical, single concentration, multiplex bead flow cytometry, confirmation; AID 1893, 2009; shares compounds with MEKK3 PB1 HTS; Alexa488-MEK5 binding to MEKK2 mutant; 2% of 5,900 active; percent response, % at 10 µM; in the data active means percent response mostly above about 71%, no sharp cut-off; inactive means mostly below about 38%;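 further: higher means compound restores mutant binding toward wildtype level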
MEKK3-MEK5 inh: MEKK3 wild-type PB1 binding to MEK5, inhibitors, confirmation, biochemical, bead multiplex flow cytometry, single concentration, wildtype; shares compounds with MEKK3 PB1 HTS; Alexa488-MEK5 binding to MEKK3; hits give low values; binding response (% of control), % at 10 µM; 1.8% of 5,900 active;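 active means binding response below 72% of control, or above a set upper limit, though filed actives all read lower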;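 further: 100% = DMSO only wells and 0% = binding blocked by excess unlabeled MEK5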
Starred values were filed as active, the others as inactive; / = not tested or not shown; [ ] = dose if it differs, or a comment.

SMILES	ABCG2 block	Efflux pump inh	MEKK2wt PB1 HTS	MEKK2mut PB1 HTS	ABCB1 block	MEKK3 PB1 HTS	MEKK2wt confirm	MEKK2mut-MEK5	MEKK3-MEK5 inh
C[C@H](CO)N1C[C@H](C)[C@@H](CN(C)C(=O)Nc2ccccc2)Oc2c(NC(=O)C3CCCCC3)cccc2C1=O	/	-0.1	/	/	/	/	/	/	/
COc1cccc(NS(=O)(=O)c2ccc(S(=O)(=O)N3CCCC3)cc2)c1	/	-0.2	/	/	/	/	/	/	/
Cc1cc(NC(=O)CSCC(=O)OCc2nnc(-c3ccc(F)cc3)o2)no1	/	-0.3	/	/	/	/	/	/	/
CCN(c1ccccc1)S(=O)(=O)c1cc(NC(=O)Nc2ccccc2C#N)ccc1Cl	6.2	-0.2	108.0	0.0	1.8	133.0*	106.0	3.0	102.0
COc1cccc(/C=N/NC(=O)c2ccncc2)c1OC(=O)c1ccc(Br)cc1	/	-0.1	96.0	0.0	/	104.0	/	/	/
O=C(C[n+]1cccc(NC(=O)c2ccccc2)c1)c1cccc([N+](=O)[O-])c1	0.0	-0.3	103.0	-2.0	-0.4	100.0	/	/	/
Cc1onc(-c2ccccc2)c1-c1csc(N/N=C/c2ccccc2)n1	/	0.2	74.0	-17.0	/	68.0*[inhibitor]	99.0	-1.0	99.0
Cc1ccccc1Oc1nc2c(C)cccn2c(=O)c1/C=C(\C#N)C(=O)Nc1c(C)n(C)n(-c2ccccc2)c1=O	-2.1	0.2	102.0	0.0	-0.6	137.0*	68.0	-18.0	65.0*
Cc1ccn(-c2ccc(NC(=O)c3cccs3)cc2)n1	/	0.1	98.0	-2.0	/	98.0	/	/	/
CC(C)(C)NC(=O)NC(=O)CN1CCN(C(c2ccccc2)c2ccccc2)CC1	-1.0	0.1	144.0	7.0	0.2	157.0*	100.0	1.0	100.0
CC1=C(C(=O)Nc2ccccc2)C(c2ccc(C)o2)n2c(s/c(=C/c3ccccc3)c2=O)=N1 (centres undefined)	3.3	0.1	86.0	-11.0	5.5	82.0*[inhibitor]	96.0	-4.0	99.0
CCc1ccc(NC(=O)CCn2ccnc2C)cc1	4.4	0.1	109.0	3.0	0.5	109.0	/	/	/
COc1nccnc1NS(=O)(=O)c1ccc(NC(=S)NC(=O)c2ccc(F)c(F)c2)cc1	-6.2	0.0	106.0	1.0	-1.2	154.0*	98.0	1.0	97.0
Cc1nc(N=C(N)N)nc2ccccc12	5.3	0.4	77.0	-11.0	0.5	75.0*[inhibitor]	107.0	19.0	101.0
Brc1ccc(N=Nc2ccc3ccccc3n2)cc1	/	-0.3	99.0	-5.0	/	105.0	/	/	/
CCn1c(C)c(C2=CCN(S(=O)(=O)c3ccc(C)cc3)CC2)c2ccccc21	-0.2	0.0	6.0*[inhibitor]	1.0	0.4	85.0	104.0	5.0	103.0
CCN(Cc1ccccc1)c1ccc(/C=N/NC(=S)NC(C)C)cc1	14.7	-12.4	82.0	-1.0	1.1	59.0*[inhibitor]	146.0	19.0	107.0
O=C(CCCC(=O)N(CC(=O)NC1CCCC1)C1CCCC1)Nc1ccccn1	4.6	0.2	87.0	-12.0	0.7	72.0*[inhibitor]	-1.0*[inhibitor]	-3.0	98.0
CCCn1c(SCc2nc3ccccc3s2)n[nH]c1=O	4.2	0.0	103.0	-2.0	0.6	98.0	/	/	/
